The values below come from ChEMBL document CHEMBL4152381, “Discovery of Benzoazepinequinoline (BAQ) Derivatives as Novel, Potent, Orally Bioavailable Respiratory Syncytial Virus Fusion Inhibitors” (J Med Chem, 2018).

A short description of data set [1]: Cytotoxicity against human Hep2 cells assessed as decrease in cell viability after 5 days by CCK8 assay. The format is cell-based. The note with it: HEp-2 cells. The gist of the method: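 Uninfected HEp-2 cells, seeded at 6000 per well, were cultured 5 days with serially diluted compound alongside the CPE assay. Viability was read by CCK-8, and CC50 was the concentration cytotoxic to 50% of cells.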
For orientation: Formazan colour is commonly taken as a measure of viable cells.

Data set [2] in a line: Therapeutic index, ratio of CC50 for human Hep2 cells to EC50 for inhibition of RSV long fusion protein assessed as protection against virus induced cytopathic effect in infected human Hep2 cells. Format: toxicity, cell-based. The note with it: HEp-2 cells, read-out: Ratio CC50/EC50. The gist of the method: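 Index computed as CC50/EC50. CC50 came from uninfected HEp-2 cells and EC50 from 50% reduction of RSV Long CPE in HEp-2 cells (MOI 0.02). Both assays ran 5 days with serially diluted compound and a CCK-8 viability read-out.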
(Cytopathic effects are the visible damage that an infection or toxin causes in cultured cells.)

Data set [3] is described as follows: Intrinsic clearance in rat liver microsomes. Format: ADME, microsome. The note with it: read-out: CLH. The gist of the method:
(§1)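 Intrinsic clearance was measured in human, rat or mouse liver microsomes and reported as scaled clearance.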

Data set [4] is described as follows: Intrinsic clearance in human liver microsomes. The format is ADME, microsome. The note with it: read-out: CLH. The gist of the method: as §1
Data set [5] is described as follows: Intrinsic clearance in mouse liver microsomes. Format: ADME, microsome. The note with it: read-out: CLH. The gist of the method:
as §1
(In general: Liver microsomes are a subcellular fraction often used to study metabolism.)

A short description of data set [6]: Effective permeability of the compound by PAMPA. The note with it: read-out: Peff. The format is ADME. The gist of the method: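 Parallel artificial membrane permeability assay, with permeability reported in 10−6 cm/s.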
A short description of data set [7]: AUC (0 to infinity) in Wistar-Han rat at 2 mg/kg, iv after 15 mins to 24 hrs by LC/MS/MS analysis. The format is ADME, organism-based. Also on record: dose 2 mg/kg, route intravenous, time infinity. The settings on record: in vivo.
Data set [8] is described as follows: AUC (0 to infinity) in Wistar-Han rat at 10 mg/kg, po after 15 mins to 24 hrs by LC/MS/MS analysis. Format: ADME, organism-based. Further details: dose 10 mg/kg, time infinity, route oral. The settings on record: in vivo.
Data set [9] can be described thus: Clearance in Wistar-Han rat at 2 mg/kg, iv after 15 mins to 24 hrs by LC/MS/MS analysis. Format: ADME, organism-based. The note with it: in vivo. The gist of the method: (§2)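 Single-dose PK in male Wistar rats at 2 mg/kg iv and 10 mg/kg po. Plasma clearance, Vss, iv half-life, AUC and oral bioavailability were derived.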
Data set [10] in a line: Volume of distribution at steady state in Wistar-Han rat at 2 mg/kg, iv after 15 mins to 24 hrs by LC/MS/MS analysis. The format is ADME, organism-based. The note with it: in vivo, read-out: Vdss. The gist of the method:
as §2

Data set [11] is described as follows: Oral bioavailability in Wistar-Han rat at 10 mg/kg after 15 mins to 24 hrs by LC/MS/MS analysis. Format: ADME, organism-based. The note with it: in vivo. The gist of the method: as §2
Data set [12] can be described thus: Solubility of the compound by LYSA. Format: physicochemical. The gist of the method:
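Solubility measured by lyophilization solubility assay (LYSA), reported in μg/mL.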

Data set [13] can be described thus: Half life in Wistar-Han rat at 2 mg/kg, iv by LC/MS/MS analysis. Format: ADME, organism-based. The note with it: in vivo. The gist of the method:
as §2

Data set [14] in a line: Drug metabolism in rat liver microsomes assessed as dealkylation. The format is ADME, microsome.
Data set [15] in a line: Drug metabolism in mouse liver microsomes assessed as dealkylation. Format: ADME, microsome.
The nature of data set [16]: Drug metabolism in mouse liver microsomes assessed as oxidation. Format: ADME, microsome.
Data set [17] is described as follows: Drug metabolism in rat liver microsomes assessed as oxidation. Format: ADME, microsome.
Data set [18] in a line: Fraction unbound in human plasma. Format: ADME, cell-free.
Data set [19] in a line: Fraction unbound in mouse plasma. The format is ADME, cell-free.

Structures are written as SMILES.

As for `Cc1ccc2nc(N3CCCc4ccccc4C3)cc(NCCN)c2c1`, the CC50 at 120 h in [1] amounted to 9.4 µM. In addition, the selectivity ratio in data set [2] was determined as 129.

In the case of `NCCCCNc1cc(N2CCc3ccccc3C2)nc2ccccc12`, in [1], the cytotoxic concentration (CC50) at 120 h was 7.4 µM.

As to `NCCNc1cc(N2CCOc3ccccc3C2)nc2ccccc12`, in data set [1], the CC50 at 120 h is greater than 10 µM. In addition, in data set [2], the selectivity ratio is greater than 43. In addition, the CLint scaled in [3] worked out at 20 mL/min/kg; in data set [4], 14 mL/min/kg; in data set [5], 25 mL/min/kg.

Consider `NCCNc1cc(N2CCCc3ccccc3C2)nc2ccccc12`, for which the CC50 at 120 h in data set [1] is 23 µM. The selectivity ratio in data set [2] amounted to 115. The Papp in data set [6] is 0.99 ×10⁻⁶ cm/s. Further, the CLint scaled amounted to 23 mL/min/kg in data set [3], 10 mL/min/kg in data set [4] and 19 mL/min/kg in [5]. The results for the AUC(0-inf) in data set [7] and in data set [8] were 324 ng·h/mL and 510 ng·h/mL, respectively. Besides, the clearance in [9] fell in the range of 89 to 106 mL/min/kg. Moreover, the Vd in data set [10] lay in the range of 73 to 106 L/kg. This molecule displayed a bioavailability in [11] of 32%. Besides, in [12], the solubility was greater than 460 µg/mL. For the same molecule, in [13], the half-life was 12 h. Besides, the Drug metabolism result in [14], in data set [15], in data set [16] and in data set [17] was “Metabolite_Detected” throughout.

As to `Cc1ccc2nc(N3CCS(=O)(=O)c4ccccc4C3)cc(NCCCCCN)c2c1`, the CC50 at 120 h in data set [1] was found to be 21 µM. In data set [2], the selectivity ratio was determined as 778.

Consider `NC(=O)NCCNc1cc(N2CCc3ccccc3C2)nc2ccccc12`, for which the CC50 at 120 h in [1] is 80 µM. For the same molecule, the selectivity ratio in [2] was 5.

For `NCC(O)CNc1cc(N2Cc3ccccc3C2)nc2ccccc12` (stereo unspecified), in data set [1], the CC50 at 120 h worked out at 2.9 µM.

`COc1ccc2nc(N3CCCc4ccccc4C3)cc(NCCN)c2c1`: the CC50 at 120 h in [1] was 4.8 µM. In data set [2], the selectivity ratio was 15.

As for `NCCCNc1cc(N2CCc3ccccc3C2)nc2ccccc12`, the CC50 at 120 h in data set [1] amounted to 8.4 µM. The selectivity ratio in data set [2] is 1.

As to `Cc1ccc2nc(N3CCS(=O)(=O)c4ccccc4C3)cc(NCCCN)c2c1`, the 50% cytotoxic concentration (CC50) at 120 h in data set [1] was determined as 21 µM. In addition, the selectivity ratio in data set [2] is 21000.

For `Cc1ccc2nc(N3CCS(=O)(=O)c4ccccc4C3)cc(NCCN)c2c1`, the CC50 at 120 h in data set [1] was found to be 66 µM. In [2], the selectivity ratio worked out at 16500. For the same molecule, in data set [6], the Papp amounted to 0.12 ×10⁻⁶ cm/s. The figures for the CLint scaled in data set [3], in [4] and in data set [5] were 8 mL/min/kg, 5 mL/min/kg and 1 mL/min/kg, respectively. The molecule further came in with an AUC(0-inf) in data set [7] of 346 ng·h/mL. Moreover, in data set [9], the clearance was determined as 97 mL/min/kg. Also, the Vd in [10] is 17 L/kg. The molecule also displayed a bioavailability in data set [11] of 0%. Also, the solubility in [12] is greater than 466 µg/mL. The fraction unbound in [18] was determined as 0.078; in [19], 0.08. The half-life in data set [13] is 4.5 h.

On to `CS(=O)(=O)c1ccc2nc(N3CCCc4ccccc4C3)cc(NCCN)c2c1`, for which the CC50 at 120 h in [1] stood at 13 µM. For the same molecule, the selectivity ratio in [2] turned out to be 2.

Consider `NCCNc1cc(N2CCCc3ccccc3C2)nc2ccc(Cl)cc12`, for which, in [1], the CC50 at 120 h was greater than 3.2 µM. In addition, in data set [2], the selectivity ratio was greater than 27.

Consider `Cc1ccc2nc(N3CCC(F)(F)c4ccccc4C3)cc(NCCN)c2c1`, for which the CC50 at 120 h in data set [1] came out at 6.6 µM. For the same molecule, the selectivity ratio in data set [2] was found to be 106.

Turning to `OCC(O)CNc1cc(N2CCc3ccccc3C2)nc2ccccc12` (stereo unspecified), the CC50 at 120 h in data set [1] amounted to 66 µM. Moreover, the selectivity ratio in [2] is 3.

As for `NCCNc1cc(N2CCCc3ccccc3C2)nc2ccc(F)cc12`, the CC50 at 120 h in data set [1] came out at 8 µM. Moreover, the selectivity ratio in data set [2] stood at 5.

Consider `NCCNc1cc(N2CCc3ccccc3C2)nc2ccccc12`, for which the CC50 at 120 h in data set [1] was 15 µM. Further, in data set [2], the selectivity ratio came to 7.

Turning to `Cc1ccc2nc(N3CCCc4cc(F)ccc4C3)cc(NCCN)c2c1`, in [1], the CC50 at 120 h was greater than 3.2 µM. Moreover, in data set [2], the selectivity ratio was greater than 7. Moreover, the CLint scaled was 33 mL/min/kg in data set [3], 8 mL/min/kg in [4] and 31 mL/min/kg in [5].

Regarding `NCCNc1cc(N2CCS(=O)(=O)c3ccccc3C2)nc2ccccc12`, in data set [1], the 50% cytotoxic concentration (CC50) at 120 h worked out at 94 µM. Moreover, the selectivity ratio in data set [2] is 8540. The CLint scaled in data set [3] came out at 3 mL/min/kg.

`NCCNc1cc(N2CCCc3ccccc3C2)nc2cccc(Cl)c12`: the CC50 at 120 h in data set [1] came to 23 µM. Besides, in data set [2], the selectivity ratio was found to be 3.

For the molecule `NCC(O)CNc1cc(N2CCc3ccccc3C2)nc2ccccc12` (stereo unspecified), the CC50 at 120 h in data set [1] was 21 µM. Moreover, the selectivity ratio in data set [2] was 95.

Take `Cc1ccc2nc(N3CCCc4ccc(F)cc4C3)cc(NCCN)c2c1`: in data set [1], the CC50 at 120 h was greater than 3.2 µM. Besides, the selectivity ratio in data set [2] was greater than 32. Further, the CLint scaled in data set [3] is 160 mL/min/kg; in [4], 6 mL/min/kg; in [5], 24 mL/min/kg.

For the molecule `NCCNc1cc(N2CCCc3ccccc3C2)nc2cc(Cl)ccc12`, the CC50 at 120 h in data set [1] is 7.5 µM. For the same molecule, the selectivity ratio in data set [2] worked out at 2.

With `NCCNc1cc(N2CCCc3ccccc3C2)nc2c(Cl)cccc12`, the CC50 at 120 h in [1] was 25 µM. The selectivity ratio in [2] was 23.

For the molecule `NCC(O)CNc1cc(N2CCCc3ccccc3C2)nc2ccccc12` (stereo unspecified), the half-maximal cytotoxic concentration (CC50) at 120 h in [1] was found to be 21 µM. The selectivity ratio in [2] came out at 95.

Regarding `CC(O)CNc1cc(N2CCc3ccccc3C2)nc2ccccc12` (stereo unspecified), the CC50 at 120 h in data set [1] stood at 89 µM.

With `Cc1ccc2nc(N3CCS(=O)(=O)c4ccccc4C3)cc(NCCCCN)c2c1`, the CC50 at 120 h in data set [1] was determined as 92 µM. Besides, the selectivity ratio in data set [2] stood at 13100.

On to `NCCNc1cc(N2CCCc3ccccc3C2)nc2ccc(C(F)(F)F)cc12`, for which the CC50 at 120 h in data set [1] was 6.7 µM. Also, the selectivity ratio in [2] was 6.

For `N=C(N)NCCNc1cc(N2CCc3ccccc3C2)nc2ccccc12`, in data set [1], the CC50 at 120 h was greater than 100 µM. For the same molecule, the selectivity ratio in data set [2] turned out to be 43.

For `Cc1ccc2nc(N3CC(=O)Nc4ccccc4C3)cc(NCCN)c2c1`, the CC50 at 120 h in [1] came out at 55 µM. In data set [2], the selectivity ratio is 177. Further, the CLint scaled in data set [3] came to 21 mL/min/kg; in [5], 11 mL/min/kg.

Turning to `Cc1ccc2nc(N3CCNc4ccccc4C3)cc(NCCN)c2c1`, the CC50 at 120 h in [1] amounted to 12 µM. Moreover, the selectivity ratio in data set [2] amounted to 52. Also, the CLint scaled was determined as 43 mL/min/kg in data set [3], 5 mL/min/kg in data set [4] and 19 mL/min/kg in data set [5].

One may read the CC50 as the concentration that lowers cell viability or growth by half. One may read the AUC(0-inf) as total exposure, with the tail of the curve extrapolated. A high value points to more exposure. A word on the clearance: it is the volume of plasma or blood freed of the substance per unit of time. Read a low clearance as a low capacity for elimination. As usually defined, the bioavailability is the share of a dose that reaches the circulation, judged against a reference dose that is usually intravenous. Low readings indicate poor availability, high ones good availability. By solubility is commonly meant how much of the substance goes into solution per volume. Read a low solubility as a poorly soluble substance. Usually half-life stands for the time needed for the level to fall by half in the phase considered. In general, fraction unbound refers to free concentration divided by total concentration. Lower therefore signals extensive binding.
